Results taken from ChEMBL document CHEMBL4392846, “Identification and design of novel small molecule inhibitors against MERS-CoV papain-like protease via high-throughput screening and molecular modeling” (Bioorg Med Chem, 2019).
The source made the active and inactive calls. The calls are words filed in the database; no cut-off is given here.

What was measured:
[1] = target: T1, Replicase polyprotein 1ab (Middle East respiratory syndrome-related coronavirus (isolate UnitedKingdom/H123990006/2012) (Betacoronavirus England 1) (Humancoronavirus EMC), UniProt K9N7C7); experiment: (§1) Inhibition of MERS-CoV papain-like protease using Z-Arg-Leu-Arg-Gly-Gly-AMC as substrate preincubated for 5 mins followed by substrate addition and measured for 10 mins by fluorescence assay
[2] = target: T1, Replicase polyprotein 1ab; experiment: Binding affinity to MERS-CoV papain-like protease by SPR analysis
Summary of the method: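 SPR on Biacore T200. Enzyme at 50 µg/mL in 10 mM sodium acetate pH 5.5 amine-coupled to CM5 chip (~10,000 RU); blank flow cells as reference. Compounds 0-50 µM (2-fold series) in PBSP + 0.5 mM TCEP, 2% DMSO, 30 µL/min, 25°C; double-referenced. KD from steady-state responses fit to rectangular hyperbola; rate constants from global 1:1 Langmuir fit.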

[3] = target: Replicase polyprotein 1ab (Middle East respiratory syndrome-related coronavirus (isolate UnitedKingdom/H123990006/2012) (Betacoronavirus England 1) (Humancoronavirus EMC)) (UniProt K9N7C7); experiment: as §1; design: concentration or dose not given beside the values
Target sequence in this assay (K9N7C7 854-2740 limits assumed): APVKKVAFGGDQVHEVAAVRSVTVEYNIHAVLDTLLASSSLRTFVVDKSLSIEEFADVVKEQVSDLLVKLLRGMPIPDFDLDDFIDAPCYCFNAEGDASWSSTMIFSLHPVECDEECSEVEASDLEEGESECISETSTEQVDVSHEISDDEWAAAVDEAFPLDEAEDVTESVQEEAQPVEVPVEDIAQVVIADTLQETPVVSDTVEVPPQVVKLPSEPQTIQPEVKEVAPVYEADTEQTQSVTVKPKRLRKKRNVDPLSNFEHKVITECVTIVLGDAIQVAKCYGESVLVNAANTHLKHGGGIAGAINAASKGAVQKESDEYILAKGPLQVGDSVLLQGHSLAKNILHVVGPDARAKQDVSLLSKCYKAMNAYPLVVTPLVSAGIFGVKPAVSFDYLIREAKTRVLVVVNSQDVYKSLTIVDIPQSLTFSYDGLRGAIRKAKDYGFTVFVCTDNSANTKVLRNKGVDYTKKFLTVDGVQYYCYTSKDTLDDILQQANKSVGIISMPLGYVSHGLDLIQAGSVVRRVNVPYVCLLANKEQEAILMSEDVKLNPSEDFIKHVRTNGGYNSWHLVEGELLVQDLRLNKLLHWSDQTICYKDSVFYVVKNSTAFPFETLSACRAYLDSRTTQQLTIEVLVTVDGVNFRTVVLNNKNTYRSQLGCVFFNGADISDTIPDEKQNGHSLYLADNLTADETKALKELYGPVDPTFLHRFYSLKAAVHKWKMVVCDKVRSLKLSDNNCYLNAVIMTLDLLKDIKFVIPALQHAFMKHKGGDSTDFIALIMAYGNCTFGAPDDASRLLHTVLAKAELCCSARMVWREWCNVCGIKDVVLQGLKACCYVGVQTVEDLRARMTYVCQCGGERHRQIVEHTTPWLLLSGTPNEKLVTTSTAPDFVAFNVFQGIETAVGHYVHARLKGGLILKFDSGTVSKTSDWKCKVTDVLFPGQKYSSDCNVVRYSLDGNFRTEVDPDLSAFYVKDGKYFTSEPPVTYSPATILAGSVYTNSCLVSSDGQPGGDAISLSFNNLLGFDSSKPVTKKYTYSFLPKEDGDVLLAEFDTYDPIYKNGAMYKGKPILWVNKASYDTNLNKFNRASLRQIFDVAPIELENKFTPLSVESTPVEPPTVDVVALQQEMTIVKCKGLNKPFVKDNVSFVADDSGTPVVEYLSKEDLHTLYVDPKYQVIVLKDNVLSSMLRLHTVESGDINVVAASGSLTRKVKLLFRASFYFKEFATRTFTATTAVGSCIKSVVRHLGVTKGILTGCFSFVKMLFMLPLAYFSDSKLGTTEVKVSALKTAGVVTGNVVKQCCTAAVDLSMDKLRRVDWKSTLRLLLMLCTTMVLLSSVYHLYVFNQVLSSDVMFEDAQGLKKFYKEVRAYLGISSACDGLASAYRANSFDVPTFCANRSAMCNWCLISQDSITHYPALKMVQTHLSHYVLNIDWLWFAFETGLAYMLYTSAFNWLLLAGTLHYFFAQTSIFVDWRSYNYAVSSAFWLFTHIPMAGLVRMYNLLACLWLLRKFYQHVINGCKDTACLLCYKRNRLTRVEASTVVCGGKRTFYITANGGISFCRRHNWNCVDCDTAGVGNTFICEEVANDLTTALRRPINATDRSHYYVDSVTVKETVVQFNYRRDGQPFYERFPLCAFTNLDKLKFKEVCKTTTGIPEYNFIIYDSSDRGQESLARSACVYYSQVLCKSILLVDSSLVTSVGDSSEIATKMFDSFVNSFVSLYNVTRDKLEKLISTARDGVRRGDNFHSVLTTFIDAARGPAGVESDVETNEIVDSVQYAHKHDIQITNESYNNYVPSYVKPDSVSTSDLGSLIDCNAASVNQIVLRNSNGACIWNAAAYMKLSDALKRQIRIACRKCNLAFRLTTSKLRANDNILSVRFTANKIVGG

[4] = target: Replicase polyprotein 1ab (Middle East respiratory syndrome-related coronavirus (isolate UnitedKingdom/H123990006/2012) (Betacoronavirus England 1) (Humancoronavirus EMC)) (UniProt K9N7C7); experiment: Binding affinity to MERS-CoV papain-like protease in presence of Z-Arg-Leu-Arg-Gly-Gly-AMC by SPR analysis
Summary of the method: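 MERS-CoV PLpro was amine-coupled to a CM5 chip (~10,000 RU), with unmodified reference cells. Compounds (0-50 µM, 2-fold series) were injected with 500 µM Z-RLRGG-AMC substrate present, in PBSP + 0.5 mM TCEP + 2% DMSO at 30 µL/min and 25°C. Data were double-referenced, and KD came from a steady-state hyperbolic fit.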

[5] = target: Replicase polyprotein 1ab (Middle East respiratory syndrome-related coronavirus (isolate UnitedKingdom/H123990006/2012) (Betacoronavirus England 1) (Humancoronavirus EMC)) (UniProt K9N7C7); experiment: Inhibition of MERS-CoV papain-like protease at 50 uM using Z-Arg-Leu-Arg-Gly-Gly-AMC as substrate preincubated for 5 mins followed by substrate addition and measured for 10 mins by fluorescence assay relative to control
Summary of the method: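 Confirmation retest run by hand in triplicate at room temperature. Buffer: 50 mM HEPES pH 7.5, 0.01% Triton X-100, 0.1 mg/mL BSA, 2 mM DTT. Enzyme and compound preincubated 5 min, then Z-RLRGG-AMC added to 50 µM final. AMC fluorescence (ex 360/em 450 nm) followed continuously; percent inhibition calculated against DMSO control.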

[6] = target: T1, Replicase polyprotein 1ab; experiment: Competitive-inhibition of MERS-CoV papain-like protease using varying levels of Z-Arg-Leu-Arg-Gly-Gly-AMC as substrate by Dixon-plot analysis
[7] = target: Replicase polyprotein 1ab (Middle East respiratory syndrome-related coronavirus (isolate UnitedKingdom/H123990006/2012) (Betacoronavirus England 1) (Humancoronavirus EMC)) (UniProt K9N7C7); experiment: Binding affinity to 15N-labelled His-tagged Apo-MRES-CoV papain-like protease by TROSY [1H-15N] spectroscopy
[8] = target: Replicase polyprotein 1ab (Middle East respiratory syndrome-related coronavirus (isolate UnitedKingdom/H123990006/2012) (Betacoronavirus England 1) (Humancoronavirus EMC)) (UniProt K9N7C7); experiment: Reversible inhibition of MERS-CoV papain-like protease assessed as recovery of enzyme activity at 125 times IC50 using Z-Arg-Leu-Arg-Gly-Gly-AMC as substrate incubated for 1 hr followed by 2-fold dilution and measured by fluorescence assay
Summary of the method: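 Dilution method: 4 µM enzyme incubated with compound for 1 h at room temperature in HEPES pH 7.5 assay buffer (2 mM DTT, 0.1 mg/ml BSA, 0.01% Triton X-100). DMSO-only enzyme served as control. Both samples diluted 2-fold, then seven further 2-fold dilutions. Activity read at each step with the continuous Z-RLRGG-AMC fluorescence assay.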

T1 sequence (K9N7C7 854-2740 limits assumed): as above

| SMILES | IC50 [1] [µM] | Kd [2] [µM] | inhibition [3] [%] | other results |
| --- | --- | --- | --- | --- |
| O=[N+]([O-])c1ccc(O)c(O)c1 [4-Nitrocatechol] | 145 | – | – | – |
| O=C(O)c1cc(/N=N/c2ccc(S(=O)(=O)Nc3ccccn3)cc2)ccc1O [SULFASALAZINE] | – | 7.6 to 112 | – | – |
| CC1CCCC(C)N1S(=O)(=O)c1ccc(N)cc1 (configuration not stated) | – | – | 7 | – |
| Nc1ccc([N+](=O)[O-])cn1 | 137 | – | – | – |
| O=[N+]([O-])c1ccc(Cl)c2nonc12 | 141 | – | – | – |
| O=C(NC1=CC=CC2C(=O)C=C(c3nn[nH]n3)OC12)c1ccc(OCCCCc2ccccc2)cc1 (configuration not stated) | – | – | – | Activity [4]: inactive; inhibition [5]: > 50% |
| Cc1cc(C)n(S(=O)(=O)c2ccc(N)cc2)c(=O)n1 | 20 | 7.6 to 9.3 | 73 | Ki [6]: 36.6 µM; Activity [7]: Active; inhibition [5]: > 50%; inhibition [8]: Active |
| O=C(O)c1cc(/C=C/c2ccc(N3CCOCC3)cc2)nc2ccccc12 | – | 7.6 to 112 | – | – |
| Cc1ccc(S(=O)(=O)n2c(C)cc(C)nc2=O)cc1 | – | – | 11 | – |
| O=Cc1ccc(O)c(O)c1 [PROTOCATECHUALDEHYDE] | 239 | – | – | – |
| Nc1ccc(S(=O)(=O)N2CC(=O)NC(=O)C2)cc1 | – | – | 16 | – |
| Cn1c(=O)c2c(nc(NN=C3C(=O)NC(=O)NC3=O)n2C)n(C)c1=O | – | 7.6 to 112 | – | – |
| CC(=O)Nc1ccc(S(=O)(=O)n2c(C)cc(C)nc2=O)cc1 | – | – | 2 | – |
| Cc1ccc(C)c(CSc2nc(C3CCCCC3)c(C#N)c(=O)[nH]2)c1 | – | 7.6 to 112 | – | – |
| COCC(=O)/C=C1\Sc2ccccc2N1C | – | 7.6 to 112 | – | – |
